Reference: ChEMBL document CHEMBL3120097, “HCV NS5A replication complex inhibitors. Part 4. Optimization for genotype 1a replicon inhibitory activity” (J Med Chem, 2014)

Experiments:
Hepatitis C virus [1] = assay: Antiviral activity against HCV genotype 1b infected in human HuH7 cells after 72 hrs by FRET assay; format: functional, organism-based, Hepacivirus hominis; details: Huh-7, 72 h
Method in brief: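 Replicon cells seeded 10K/well, attached overnight; compounds added with 0.5% v/v DMSO vehicle controls, typically 72 h. Alamar blue read first, then cells PBS-rinsed and lysed with reagent holding 150 mM NaCl and 20 μM final EDANS/DABCYL NS3 protease peptide; kinetic fluorescence 340/490 nm. EC₅₀ = concentration halving background-subtracted FRET signal versus DMSO wells.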

[2] = Cytotoxicity against bovine MDBK cells after 3 days by CellTitre-Blue assay; format: cell-based, Bos taurus; details: cattle
[3] = tested on: Bovine viral diarrhea virus 1; assay: Antiviral activity against BVDV infected in bovine MDBK cells after 72 hrs by luciferase reporter gene assay; format: functional, organism-based; details: Bovine viral diarrhea virus isolates and strains
Hepatitis C virus [4] = assay: Antiviral activity against HCV genotype 1a H77c infected in human HuH7 cells after 5 days by ELISA; format: functional, organism-based, Hepacivirus hominis; details: Huh-7, 120 h
Method in brief: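 Genotype 1a (H77c) replicon cells, 1.5 × 10⁴/well in DMEM + 10% FBS, attached overnight at 37 °C; serially diluted compounds (in FBS-free DMEM) added, 5 days at 37 °C. Cells dried overnight at 37 °C to fix, Triton-permeabilized, casein-blocked; NS5A antiserum then HRP secondary, chemiluminescent read. Inhibition relative to untreated wells; background set with 500 nM NS3 inhibitor.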

Hepatitis C virus [5] = assay: Antiviral activity against HCV genotype 1a H77c infected in human HuH7 cells after 3 days by luciferase reporter gene assay; format: functional, organism-based, Hepacivirus hominis; details: Huh-7, 72 h
Method in brief: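 Titrated compounds in 384-well plates seeded with replicon cells, 2.4 × 10³/well in DMEM with 4% FCS, final DMSO 0.5% v/v; 3 days at 37 °C. Renilla luciferase read with EnduRen substrate at […] final after ≥1 h at 37 °C; EC₅₀ from four-parameter logistic fit.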

Hepatitis C virus [6] = assay: Antiviral activity against HCV genotype 2a JFH; format: functional, organism-based, Hepacivirus hominis; details: subtype 2a JFH
Hepatitis C virus [7] = assay: Antiviral activity against HCV genotype 4a; format: functional, organism-based, Hepacivirus hominis

Structure (SMILES) | EC50 (Hepatitis C virus [1]) [nM] | CC50 at 72 h [2] [nM] | EC50 [3] [nM] | EC50 (Hepatitis C virus [4]) [nM] | EC50 (Hepatitis C virus [5]) [nM] | EC50 (Hepatitis C virus [6]) [nM] | EC50 (Hepatitis C virus [7]) [nM]
O=C(Nc1ccc(/C=C/c2ccc(NC(=O)[C@@H]3CCCN3C(=O)c3nncc4ccccc34)cc2)cc1)[C@@H]1CCCN1C(=O)c1nncc2ccccc12 | 30 | > 10000 | > 5000 | 1000 |  |  | 
COc1cccc2c(C(=O)N3CCC[C@H]3C(=O)Nc3ccc(C#Cc4ccc(NC(=O)[C@@H]5CCCN5C(=O)c5nc(Cl)cc6c(OC)cccc56)cc4)cc3)nc(Cl)cc12 | 23 | > 10000 | > 10000 |  | 18 |  | 
O=C(Nc1ccc(/C=C/c2ccc(NC(=O)[C@@H]3CCCN3C(=O)c3nccc4c(Cl)cccc34)cc2)cc1)[C@@H]1CCCN1C(=O)c1nccc2c(Cl)cccc12 | 139 | > 10000 | > 10000 | 255 |  |  | 
O=C(Nc1ccc(/C=C/c2ccc(NC(=O)[C@@H]3CCCN3C(=O)c3nc(Cl)cc4ccccc34)cc2)cc1)[C@@H]1CCCN1C(=O)c1nc(Cl)cc2ccccc12 | 23 | > 10000 | > 10000 | 62 |  |  | 
O=C(Nc1ccc(/C=C/c2ccc(NC(=O)[C@@H]3CCCN3C(=O)c3nc(Cl)cc4c(F)cccc34)cc2)cc1)[C@@H]1CCCN1C(=O)c1nc(Cl)cc2c(F)cccc12 | 18 | > 10000 | > 10000 | 42 |  |  | 
COc1cccc2c(C(=O)N3CCC[C@H]3C(=O)Nc3ccc(-c4cc(-c5ccc(NC(=O)[C@@H]6CCCN6C(=O)c6nc(Cl)cc7c(OC)cccc67)cc5)[nH]n4)cc3)nc(Cl)cc12 | 11 | > 10000 | > 10000 |  | 120 |  | 
O=C(Nc1ccc(/C=C/c2ccc(NC(=O)[C@@H]3CCCN3C(=O)c3cccc4ccccc34)cc2)cc1)[C@@H]1CCCN1C(=O)c1cccc2ccccc12 | 1600 | > 10000 | > 5000 | > 10000 |  |  | 
COc1cc2ccccc2c(C(=O)N2CCC[C@H]2C(=O)Nc2ccc(/C=C/c3ccc(NC(=O)[C@@H]4CCCN4C(=O)c4nc(OC)cc5ccccc45)cc3)cc2)n1 | 32 | > 10000 | > 10000 | > 10000 |  |  | 
COc1cccc2nc(C(=O)N3CCC[C@H]3C(=O)Nc3ccc(/C=C/c4ccc(NC(=O)[C@@H]5CCCN5C(=O)c5ccc6c(OC)cccc6n5)cc4)cc3)ccc12 | 971 | > 10000 | > 10000 | > 10000 |  |  | 
O=C(Nc1ccc(/C=C/c2ccc(NC(=O)[C@@H]3CCCN3C(=O)c3ncccc3-c3ccccc3)cc2)cc1)[C@@H]1CCCN1C(=O)c1ncccc1-c1ccccc1 | 820 | > 10000 | > 5000 | 2200 |  |  | 
C=Cc1cccnc1C(=O)N1CCC[C@H]1C(=O)Nc1ccc(/C=C/c2ccc(NC(=O)[C@@H]3CCCN3C(=O)c3ncccc3C=C)cc2)cc1 | 320 | > 10000 | > 5000 | 3500 |  |  | 
O=C(Nc1ccc(/C=C/c2ccc(NC(=O)[C@@H]3CCCN3C(=O)c3cncc4ccccc34)cc2)cc1)[C@@H]1CCCN1C(=O)c1cncc2ccccc12 | 140 | > 10000 | 42 | 1400 |  |  | 
COc1cccc2c(C(=O)N3CCC[C@H]3C(=O)Nc3ccc(/C=C/c4ccc(NC(=O)[C@@H]5CCCN5C(=O)c5nccc6c(OC)cccc56)cc4)cc3)nccc12 | 215 | > 10000 | > 10000 | 175 |  |  | 
Cc1cccc2c(C(=O)N3CCC[C@H]3C(=O)Nc3ccc(/C=C/c4ccc(NC(=O)[C@@H]5CCCN5C(=O)c5nccc6c(C)cccc56)cc4)cc3)nccc12 | < 5 | > 10000 | > 10000 | > 10000 |  |  | 
O=C(Nc1ccc(-c2cc(-c3ccc(NC(=O)[C@@H]4CCCN4C(=O)Cc4ccccc4)cc3)[nH]n2)cc1)[C@@H]1CCCN1C(=O)Cc1ccccc1 | 4.8 | > 10000 | > 10000 |  | 1370 |  | 
O=C(Nc1ccc(/C=C/c2ccc(NC(=O)[C@@H]3CCCN3C(=O)c3cc(Cl)cc4ccccc34)cc2)cc1)[C@@H]1CCCN1C(=O)c1cc(Cl)cc2ccccc12 | 240 | > 10000 | > 10000 | > 10000 |  |  | 
CCc1ccnc(C(=O)N2CCC[C@H]2C(=O)Nc2ccc(/C=C/c3ccc(NC(=O)[C@@H]4CCCN4C(=O)c4cc(CC)ccn4)cc3)cc2)c1 | 390 | > 10000 | > 5000 | 4100 |  |  | 
O=C(Nc1ccc(/C=C/c2ccc(NC(=O)[C@@H]3CCCN3C(=O)Cc3ccccc3)cc2)cc1)[C@@H]1CCCN1C(=O)Cc1ccccc1 |  | > 30000 | > 5000 |  |  | 79 | 157
